Assays:
human topo IIβ = human topo IIβ (Homo sapiens, UniProt Q02880); test: Human topo IIβ-mediated decatenation assay; assay type: biochemical
human topo IIα [1] = target: T1, human topo IIα (Homo sapiens, UniProt P11388); test: Human topoisomerase IIα-mediated cleavage assay; assay type: biochemical; conditions: 7.8-125 μM
human topo IIα [2] = target: T1, human topo IIα; test: Human topo IIα competitive cleavage assay; assay type: biochemical; conditions: in the presence of 50 μM etoposide
wheatgerm topo I = test: Wheatgerm topo I unwinding assay; assay type: biochemical, wheat germ; conditions: 7.8, 15.6, 31.25, 125 μM
In short: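 Wheat germ topo I plasmid unwinding run in duplicate at 7.8, 15.6, 31.25 and 125 µM test compound, with the intercalator m-AMSA as positive control.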

human topo II = human topo II (Homo sapiens, UniProt P11388); test: Competitive ATPase assay; assay type: biochemical; conditions: IC50 versus ATP concentration
In short: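 NADH-coupled ATPase (pyruvate kinase/lactate dehydrogenase, phosphoenolpyruvate) with human topo II at 14 nM final and linear pBR322. Buffer was 20 mM Tris-HCl, 5 mM Mg acetate, 125 mM K acetate, 2 mM DTT, pH 7.9. Compound in DMSO went in before enzyme, then a 10–15 min OD340 pre-run. ATP was added at varying concentrations and OD340 followed for up to 30 min at 37 °C, in duplicate. Hydrolysis rates vs ATP gave IC50 at each ATP level.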

[3] = target: ATPase domain of topo IIα (Homo sapiens, UniProt P11388); test: 1H STD NMR experiments; assay type: binding; conditions: protein:ligand ratio 1:100
In short: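 Runs were at 600 MHz, 25 °C, with a 100 ms T₁ρ filter. On-resonance saturation was at −0.727 ppm and off-resonance at 30 ppm. Saturation was 0.5 or 1 s depending on compound, with relaxation delay 4 or 1.5 s. Epitope maps come from STD amplification factors.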

[4] = Solubility as observed during preparation for assays; assay type: physicochemical
[5] = system: NCI-60 human cancer cell lines; test: NCI-60 screening, whole panel; assay type: cell-based; conditions: 10 µM
B-Raf = B-Raf (Homo sapiens, UniProt P15056); test: KinaseProfiler kinase activity assay; assay type: biochemical
In short: (§1)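 Radiometric kinase assay of test compound at 10 µM, added first from a 50× DMSO stock with no pre-incubation. Kinase was diluted in 45 mM TRIS, 0.4 mM EGTA, 18 mM DTT, 0.02 % Triton X-100, 1 mM sodium orthovanadate, 1 mM β-glycerophosphate, 2 % glycerol. Solvent wells (2 % DMSO) gave 100 % activity. Staurosporine blank wells defined 0 % activity.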

CDK1/cyclinB = CDK1/cyclinB (Homo sapiens, UniProt P06493); test: KinaseProfiler kinase activity assay; assay type: biochemical
In short: (§2)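 Radiometric kinase activity assay. Test compound was made as a 50× stock in 100 % DMSO and added first to 10 µM, with no pre-incubation before reaction start. Kinase was prepared in 20 mM MOPS, 1 mM EDTA, 0.01 % Brij-35, 5 % glycerol, 0.1 % β-mercaptoethanol, 1 mg/mL BSA. Full-activity wells had 2 % DMSO without compound. Blank wells with staurosporine set 0 % activity.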

cKit = cKit (Homo sapiens, UniProt P10721); test: KinaseProfiler kinase activity assay; assay type: biochemical
In short: as §2

c-RAF = c-RAF (Homo sapiens, UniProt P04049); test: KinaseProfiler kinase activity assay; assay type: biochemical
In short: as §1

EGFR = EGFR (Homo sapiens, UniProt P00533); test: KinaseProfiler kinase activity assay; assay type: biochemical
In short: as §2

FGFR1 = FGFR1 (Homo sapiens, UniProt P11362); test: KinaseProfiler kinase activity assay; assay type: biochemical
In short: as §2

FGFR3 = FGFR3 (Homo sapiens, UniProt P22607); test: KinaseProfiler kinase activity assay; assay type: biochemical
In short: as §2

Flt1 = Flt1 (Homo sapiens, UniProt P17948); test: KinaseProfiler kinase activity assay; assay type: biochemical
Flt3 = Flt3 (Homo sapiens, UniProt P36888); test: KinaseProfiler kinase activity assay; assay type: biochemical
Fms = Fms (Homo sapiens, UniProt P07333); test: KinaseProfiler kinase activity assay; assay type: biochemical
IGF-1R = IGF-1R (Homo sapiens, UniProt P08069); test: KinaseProfiler kinase activity assay; assay type: biochemical
JAK2 = JAK2 (Homo sapiens, UniProt O60674); test: KinaseProfiler kinase activity assay; assay type: biochemical
MEKK3 = MEKK3 (Homo sapiens, UniProt Q99759); test: KinaseProfiler kinase activity assay; assay type: biochemical
In short: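 Kinase was prepared in 50 mM HEPES, 1 mM EDTA, 10 mM DTT, 0.01 % Brij-35. Activity was measured radiometrically with 10 µM test compound added first from a 50× DMSO stock, without pre-incubation. Activity is expressed relative to 2 % DMSO control wells (100 %) and staurosporine blank wells (0 %).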

PDGFRα = PDGFRα (Homo sapiens, UniProt P16234); test: KinaseProfiler kinase activity assay; assay type: biochemical
In short: as §2

PKA = PKA (Homo sapiens, UniProt P17612); test: KinaseProfiler kinase activity assay; assay type: biochemical
In short: as §2

PKBα = PKBα (Homo sapiens, UniProt P31749); test: KinaseProfiler kinase activity assay; assay type: biochemical
In short: as §2

Ret = Ret (Homo sapiens, UniProt P07949); test: KinaseProfiler kinase activity assay; assay type: biochemical
In short: as §2

Src(1-530) = Src(1-530) (Homo sapiens, UniProt P12931); test: KinaseProfiler kinase activity assay; assay type: biochemical
In short: as §2

ATM = ATM (Homo sapiens, UniProt Q13315); test: KinaseProfiler kinase activity assay; assay type: biochemical
In short: (§3)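 Radiometric activity assay with 10 µM test compound, added first from a 50× stock in 100 % DMSO, with no compound–kinase pre-incubation. Full activity came from 2 % DMSO wells without compound. The 0 % baseline came from a reference inhibitor: KU55933 for ATM, PI-103 for DNA-PK.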

DNA-PK = DNA-PK (Homo sapiens, UniProt P78527); test: KinaseProfiler kinase activity assay; assay type: biochemical
In short: as §3

[6] = system: panel of 20 human protein kinases; test: KinaseProfiler, whole panel; assay type: biochemical; conditions: 10 µM

T1 sequence (P11388 whole entry): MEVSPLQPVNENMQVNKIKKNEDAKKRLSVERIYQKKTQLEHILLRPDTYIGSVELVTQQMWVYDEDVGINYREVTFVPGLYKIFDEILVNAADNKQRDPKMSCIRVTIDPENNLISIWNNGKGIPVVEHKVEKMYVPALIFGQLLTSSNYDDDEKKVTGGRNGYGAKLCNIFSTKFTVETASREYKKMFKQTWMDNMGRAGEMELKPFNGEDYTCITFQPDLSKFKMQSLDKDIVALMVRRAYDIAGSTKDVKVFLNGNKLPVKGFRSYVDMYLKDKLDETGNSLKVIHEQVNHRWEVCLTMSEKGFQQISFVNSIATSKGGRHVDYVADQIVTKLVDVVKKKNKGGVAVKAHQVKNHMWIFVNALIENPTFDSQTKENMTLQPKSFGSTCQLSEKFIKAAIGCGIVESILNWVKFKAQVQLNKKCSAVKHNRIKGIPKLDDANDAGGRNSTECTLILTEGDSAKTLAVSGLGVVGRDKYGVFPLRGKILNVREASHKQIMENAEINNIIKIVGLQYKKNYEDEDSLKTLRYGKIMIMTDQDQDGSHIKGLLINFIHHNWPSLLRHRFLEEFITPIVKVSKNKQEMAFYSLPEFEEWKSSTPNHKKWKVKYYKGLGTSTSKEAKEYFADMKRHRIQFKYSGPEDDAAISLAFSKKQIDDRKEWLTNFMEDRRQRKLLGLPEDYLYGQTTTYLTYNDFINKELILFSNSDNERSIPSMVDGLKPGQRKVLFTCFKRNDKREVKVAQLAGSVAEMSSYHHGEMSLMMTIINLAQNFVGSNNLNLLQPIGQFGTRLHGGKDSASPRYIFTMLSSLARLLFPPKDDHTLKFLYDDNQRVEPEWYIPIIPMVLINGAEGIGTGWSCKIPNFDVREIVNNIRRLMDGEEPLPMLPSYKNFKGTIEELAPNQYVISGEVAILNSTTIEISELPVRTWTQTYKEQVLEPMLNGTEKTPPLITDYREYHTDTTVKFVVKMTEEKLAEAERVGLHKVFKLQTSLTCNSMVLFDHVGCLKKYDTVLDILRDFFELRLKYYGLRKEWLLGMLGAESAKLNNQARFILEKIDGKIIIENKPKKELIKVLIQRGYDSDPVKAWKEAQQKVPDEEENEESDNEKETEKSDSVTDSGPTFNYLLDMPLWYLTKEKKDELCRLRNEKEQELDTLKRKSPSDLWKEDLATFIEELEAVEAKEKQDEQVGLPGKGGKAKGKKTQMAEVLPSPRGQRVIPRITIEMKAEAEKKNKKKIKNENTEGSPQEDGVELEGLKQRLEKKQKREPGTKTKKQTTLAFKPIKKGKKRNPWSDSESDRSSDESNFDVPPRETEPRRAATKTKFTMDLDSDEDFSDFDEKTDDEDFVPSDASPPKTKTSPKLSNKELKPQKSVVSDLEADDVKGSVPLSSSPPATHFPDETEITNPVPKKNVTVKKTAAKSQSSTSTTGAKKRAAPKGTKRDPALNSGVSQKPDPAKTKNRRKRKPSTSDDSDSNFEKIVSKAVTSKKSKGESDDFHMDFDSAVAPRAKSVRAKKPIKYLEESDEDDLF
Sequence of FGFR1 (P11362 22-822): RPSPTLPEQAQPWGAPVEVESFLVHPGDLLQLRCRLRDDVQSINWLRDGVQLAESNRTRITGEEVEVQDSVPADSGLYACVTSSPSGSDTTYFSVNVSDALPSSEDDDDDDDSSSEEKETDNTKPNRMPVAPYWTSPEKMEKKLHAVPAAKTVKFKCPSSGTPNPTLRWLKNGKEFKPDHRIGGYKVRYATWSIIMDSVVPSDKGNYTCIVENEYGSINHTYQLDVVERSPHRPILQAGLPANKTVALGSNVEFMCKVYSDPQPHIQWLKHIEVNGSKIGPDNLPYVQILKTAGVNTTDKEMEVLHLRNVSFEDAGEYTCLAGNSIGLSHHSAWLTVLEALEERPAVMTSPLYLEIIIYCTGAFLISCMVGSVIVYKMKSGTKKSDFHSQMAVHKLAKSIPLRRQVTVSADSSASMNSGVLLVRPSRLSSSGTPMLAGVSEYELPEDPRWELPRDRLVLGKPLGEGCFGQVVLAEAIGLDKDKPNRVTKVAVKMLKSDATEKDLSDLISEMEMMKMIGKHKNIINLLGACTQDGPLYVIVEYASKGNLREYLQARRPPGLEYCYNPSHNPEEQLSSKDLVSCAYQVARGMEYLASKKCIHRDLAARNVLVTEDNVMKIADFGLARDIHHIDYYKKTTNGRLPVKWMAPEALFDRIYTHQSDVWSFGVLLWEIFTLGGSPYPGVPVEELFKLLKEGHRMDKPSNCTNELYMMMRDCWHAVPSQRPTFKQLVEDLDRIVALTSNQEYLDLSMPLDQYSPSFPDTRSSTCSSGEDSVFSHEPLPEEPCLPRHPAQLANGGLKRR
Sequence of c-RAF (P04049 whole entry): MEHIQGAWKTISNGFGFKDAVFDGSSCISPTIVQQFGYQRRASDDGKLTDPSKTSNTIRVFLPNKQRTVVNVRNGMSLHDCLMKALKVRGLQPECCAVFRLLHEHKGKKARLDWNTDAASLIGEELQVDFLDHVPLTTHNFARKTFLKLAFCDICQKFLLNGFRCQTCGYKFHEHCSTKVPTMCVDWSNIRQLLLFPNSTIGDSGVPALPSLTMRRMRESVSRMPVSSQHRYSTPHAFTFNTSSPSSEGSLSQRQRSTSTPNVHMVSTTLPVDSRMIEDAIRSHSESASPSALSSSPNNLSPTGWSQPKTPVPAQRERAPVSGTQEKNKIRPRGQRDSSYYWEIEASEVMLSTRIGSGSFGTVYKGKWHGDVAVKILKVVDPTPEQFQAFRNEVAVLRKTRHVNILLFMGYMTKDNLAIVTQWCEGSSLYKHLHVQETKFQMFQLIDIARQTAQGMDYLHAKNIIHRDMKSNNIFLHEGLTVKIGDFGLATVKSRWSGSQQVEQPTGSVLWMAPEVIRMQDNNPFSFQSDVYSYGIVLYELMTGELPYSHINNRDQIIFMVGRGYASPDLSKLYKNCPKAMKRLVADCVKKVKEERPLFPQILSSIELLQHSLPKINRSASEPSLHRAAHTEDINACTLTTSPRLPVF
Sequence of ATPase domain of topo IIα (P11388 1-453 limits assumed): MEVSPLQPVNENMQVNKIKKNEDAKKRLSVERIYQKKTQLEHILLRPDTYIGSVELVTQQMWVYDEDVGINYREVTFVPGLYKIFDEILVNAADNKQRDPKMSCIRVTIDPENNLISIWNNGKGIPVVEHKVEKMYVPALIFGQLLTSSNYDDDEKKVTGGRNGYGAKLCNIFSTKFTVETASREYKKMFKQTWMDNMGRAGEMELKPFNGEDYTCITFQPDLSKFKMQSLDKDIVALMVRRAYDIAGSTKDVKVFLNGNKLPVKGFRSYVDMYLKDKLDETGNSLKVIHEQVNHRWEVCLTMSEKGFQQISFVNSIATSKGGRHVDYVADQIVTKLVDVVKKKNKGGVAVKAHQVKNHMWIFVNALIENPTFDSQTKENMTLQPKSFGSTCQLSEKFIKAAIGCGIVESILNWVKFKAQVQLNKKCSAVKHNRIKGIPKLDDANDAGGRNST
Sequence of MEKK3 (Q99759 whole entry): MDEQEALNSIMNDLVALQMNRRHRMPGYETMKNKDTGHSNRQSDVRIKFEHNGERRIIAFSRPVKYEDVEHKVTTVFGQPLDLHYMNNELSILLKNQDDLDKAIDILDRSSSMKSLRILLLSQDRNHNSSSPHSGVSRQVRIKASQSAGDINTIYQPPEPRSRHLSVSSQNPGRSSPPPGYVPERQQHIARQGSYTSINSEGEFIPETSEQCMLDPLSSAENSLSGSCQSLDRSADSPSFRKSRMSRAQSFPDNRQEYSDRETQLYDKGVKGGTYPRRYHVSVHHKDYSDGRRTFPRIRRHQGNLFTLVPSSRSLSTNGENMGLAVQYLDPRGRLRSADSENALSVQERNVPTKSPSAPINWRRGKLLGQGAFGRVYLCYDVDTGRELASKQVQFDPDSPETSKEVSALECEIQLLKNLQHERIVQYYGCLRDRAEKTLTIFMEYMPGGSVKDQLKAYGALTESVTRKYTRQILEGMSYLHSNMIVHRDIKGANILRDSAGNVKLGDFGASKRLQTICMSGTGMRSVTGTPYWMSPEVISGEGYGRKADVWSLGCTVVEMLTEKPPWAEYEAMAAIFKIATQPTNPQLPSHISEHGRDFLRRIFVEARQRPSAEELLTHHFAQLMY
Sequence of B-Raf (P15056 whole entry): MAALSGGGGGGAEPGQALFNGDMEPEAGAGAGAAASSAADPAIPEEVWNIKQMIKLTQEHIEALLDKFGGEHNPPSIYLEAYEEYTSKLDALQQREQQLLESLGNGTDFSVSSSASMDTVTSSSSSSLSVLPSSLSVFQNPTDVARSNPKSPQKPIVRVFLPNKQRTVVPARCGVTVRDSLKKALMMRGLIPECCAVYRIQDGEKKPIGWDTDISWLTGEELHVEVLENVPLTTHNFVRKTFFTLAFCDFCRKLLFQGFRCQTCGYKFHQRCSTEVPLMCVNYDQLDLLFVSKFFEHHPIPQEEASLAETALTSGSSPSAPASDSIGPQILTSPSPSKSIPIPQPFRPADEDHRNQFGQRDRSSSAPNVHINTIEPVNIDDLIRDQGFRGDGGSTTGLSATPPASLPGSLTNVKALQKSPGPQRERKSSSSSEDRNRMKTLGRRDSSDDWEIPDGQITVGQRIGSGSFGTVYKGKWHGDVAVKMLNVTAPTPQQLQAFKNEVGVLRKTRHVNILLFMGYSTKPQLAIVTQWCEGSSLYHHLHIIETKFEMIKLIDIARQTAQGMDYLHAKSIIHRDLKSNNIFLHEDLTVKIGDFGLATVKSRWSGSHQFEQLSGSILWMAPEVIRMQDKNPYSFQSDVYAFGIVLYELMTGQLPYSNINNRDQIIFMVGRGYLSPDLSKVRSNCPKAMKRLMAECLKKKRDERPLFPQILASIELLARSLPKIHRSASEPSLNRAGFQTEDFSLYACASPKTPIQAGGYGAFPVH
Sequence of human topo II (P11388 whole entry): as the sequence (P11388 whole entry) above

SMILES: O=c1nc(SCc2cc(F)cc(C(F)(F)F)c2)nc(SCc2ccc3sccc3c2)[nH]1 [Compound 24, 6-((Benzo[b]thiophen-5-ylmethyl)thio)−4-((3-fluoro-5-(trifluoromethyl)benzyl)thio)−1,3,5-triazin-2(1H)-one]
- IC50 (human topo IIβ): 9.9 ± 0.4 µM
- linear plasmid in the cleavage assay (in words) (human topo IIα [1]): a low level of linear plasmid was detected at 15.6 μM and above
- linear product in the competitive cleavage assay (in words) (human topo IIα [2]): appeared to reduce the linear product of the etoposide-topoIIα cleavage complex at lower concentrations
- unwinding / intercalation (in words) (wheatgerm topo I): inhibitors rather than intercalators
- mode of inhibition with respect to ATP (in words) (human topo II): no noticeable decrease in IC50 values
- interaction with the ATPase domain of topo IIα by STD NMR (in words) [3]: confirmed the interaction
- solubility (in words) [4]: more soluble compared to the benzyl-substituted analogues
- cytotoxic activity in NCI-60 (in words) [5]: marginal cytotoxicity in several leukemia cell lines
- activity at 10 µM (B-Raf): 93%
- activity at 10 µM (CDK1/cyclinB): 124%
- activity at 10 µM (cKit): 99%
- activity at 10 µM (c-RAF): 110%
- activity at 10 µM (EGFR): 100%
- activity at 10 µM (FGFR1): 90%
- activity at 10 µM (FGFR3): 92%
- activity at 10 µM (Flt1): 93%
- activity at 10 µM (Flt3): 93%
- activity at 10 µM (Fms): 77%
- activity at 10 µM (IGF-1R): 92%
- activity at 10 µM (JAK2): 107%
- activity at 10 µM (MEKK3): 87%
- activity at 10 µM (PDGFRα): 106%
- activity at 10 µM (PKA): 86%
- activity at 10 µM (PKBα): 105%
- activity at 10 µM (Ret): 91%
- activity at 10 µM (Src(1-530)): 127%
- activity at 10 µM (ATM): 86%
- activity at 10 µM (DNA-PK): 83%
- inhibition of the panel of 20 human protein kinases (in words) [6]: no significant inhibitory effect was observed
